Only some compounds are listed: those with a hit (about 4.2% of all), similar ones and a draw of the others.
Cl transport mod: KCC2 cotransporter modulators, thallium flux, primary screen, cell-based, HEK293 KCC2, FluoZin-2 fluorescence, MLSMR. KCC2 cells, thallium flux FluoZin-2 fluorescence. B-score of Tl+ flux slope (higher = more flux/activation; lower = inhibition) at 10 µM. 2.2% of 190,000 active. AID 1456, 2008;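 active = thallium flux slope and its plate-corrected score both differing from the plate sample mean at a set confidence after two filtering rounds, in either direction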;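 note: slope of fluorescence scaled to starting intensity during 10 to 20 s after thallium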
KCNQ1 inh: inhibitors of human KCNQ1 channel, primary screen, cell-based, thallium flux, high-throughput; Potassium voltage-gated channel subfamily KQT member 1 (Homo sapiens), P51787; CHO-K1 KCNQ1, FluxOR thallium flux fluorescence; stronger effect = higher value; B-score at 10 µM; 1.3% of 310,000 active;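 active = compounds whose thallium flux B-score, printed positive for inhibition, exceeds three library SD while starting fluorescence stays within three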;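 note: channel opened by potassium depolarization with thallium stimulus after 20 min compound exposure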
Target sequence (P51787 whole entry, looked up): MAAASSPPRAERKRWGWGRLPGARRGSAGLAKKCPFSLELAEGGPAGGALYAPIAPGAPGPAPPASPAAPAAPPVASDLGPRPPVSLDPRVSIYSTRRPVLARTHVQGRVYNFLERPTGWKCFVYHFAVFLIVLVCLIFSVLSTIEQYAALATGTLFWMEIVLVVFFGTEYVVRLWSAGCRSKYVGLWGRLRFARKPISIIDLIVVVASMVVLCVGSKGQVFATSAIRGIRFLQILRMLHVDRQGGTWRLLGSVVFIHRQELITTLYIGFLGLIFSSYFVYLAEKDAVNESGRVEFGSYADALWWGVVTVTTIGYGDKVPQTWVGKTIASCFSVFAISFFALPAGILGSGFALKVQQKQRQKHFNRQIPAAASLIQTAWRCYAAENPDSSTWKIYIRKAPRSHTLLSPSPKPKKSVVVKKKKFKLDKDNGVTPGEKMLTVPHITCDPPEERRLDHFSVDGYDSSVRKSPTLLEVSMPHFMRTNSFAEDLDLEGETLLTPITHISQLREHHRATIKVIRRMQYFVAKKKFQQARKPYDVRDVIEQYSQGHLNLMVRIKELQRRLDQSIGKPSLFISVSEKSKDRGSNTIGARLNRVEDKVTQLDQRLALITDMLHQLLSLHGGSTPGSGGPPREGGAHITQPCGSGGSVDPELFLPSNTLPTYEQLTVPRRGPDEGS
KCNQ1 pot: potentiators or activators of KCNQ1 channel, primary screen, cell-based, thallium flux, high-throughput. 0.35% of 310,000 active. B-score at 10 µM. Potassium voltage-gated channel subfamily KQT member 1 (Homo sapiens), P51787. CHO-K1 KCNQ1, thallium flux FluxOR fluorescence; stronger effect = higher value;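 active = fluorescence ratio B-score, a plate-corrected score, at least three library SD, with initial intensity B-score within 5 SD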
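Test system: CHO-K1 cells stably expressing KCNQ1 / Medium: assay buffer / Also added: depolarizing K+/Tl+ stimulus, K2SO4 and Tl2SO4 each 12.5 mM in 5x stock / Incubation: 90 min dye loading and 20 min compound exposure, both at room temperature / Signal: thallium influx via FluxOR fluorescence, kinetic imaging / Evaluation: B score of baseline-normalized fluorescence ratio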
hERG protect: hERG rescue from dofetilide block, primary screen, cell-based, CHO-hERG, FluxOR thallium flux, dofetilide IC70; Voltage-gated inwardly rectifying potassium channel KCNH2 (Homo sapiens), Q12809; dofetilide IC70 present; activation (rescue from dofetilide block), less the hit threshold, % at 10 µM; 0.51% of 310,000 active; AID 1511, 2009;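 active = activation above the mean of controls blocked by dofetilide plus 5 SD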;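 note: thallium influx through hERG after potassium depolarization seen as dye fluorescence rise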
AI-2 QS mod: Vibrio harveyi AI-2 quorum sensing modulators, primary screen, JMH597 strain, luminescence/OD600 ratio; Vibrio harveyi JMH597 AI-2 luminescence/OD600 ratio, 9 h; stronger effect = lower value; strain lacks LuxN and CqsS sensors; 0 = neutral-control median; 0.4% of 300,000 active; activity change, % at 7.5 µM; in the data active = activity change below about -75%, passing the limit was not always enough; inconclusive = no clear call, values can overlap the other calls;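 note: luminescence divided by OD600 gain over 9 h not by final OD600 alone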
Mot1-301 SUMO: yeast Mot1-301 growth rescue at high temperature, primary screen, SUMOylation pathway inhibitor project, S. cerevisiae, ATP luminescence, 38.5C | S. cerevisiae Mot1-301 growth rescue; percent above DMSO median, 100 means doubled | growth rescue, % at 18.8 µM | 1% of 320,000 active | AID 2716, 2010;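 active = every valid replicate shows activation above 250% relative to neutral control wells; inactive = the rest, any valid replicate at or below 250%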
Of the large screens only hits and unclear results are named; the others gave an inactive call.

O=C1NC(=O)C(CC(=O)N(Cc2ccco2)C2(C(=O)NC3CCCC3)CCCCC2)N1 (configuration not stated)	none (no result: Cl transport mod)
Cc1ccc(-n2ncc3c2CCCC3NC(=O)c2csnn2)cc1C (configuration not stated)	hERG protect 19 (no result: Cl transport mod)
COC(=O)C1=C(C)N(Cc2ccccc2)C(=NCCCCO)N[C@H]1c1cccc(C(F)(F)F)c1	none (no result: Cl transport mod, KCNQ1 inh, KCNQ1 pot, hERG protect, AI-2 QS mod)
Cc1ccc(N=Nc2c(O)n(CN3CCOCC3)c3ccccc23)cc1	none (no result: Cl transport mod)
COc1ccc(CCNC(=O)COC(=O)c2cc(S(=O)(=O)N3CCOCC3)ccc2C)cc1OC	none (no result: Cl transport mod, KCNQ1 inh, KCNQ1 pot, hERG protect, AI-2 QS mod)
O=C(COC(=O)c1cncc(Br)c1)NC1CCCCCC1	none
CCC1Oc2ccccc2N(CC(=O)NCCCN2CCC(C)CC2)C1=O (configuration not stated)	hERG protect 5.5
O=C(C[n+]1cccc(NC(=O)c2ccccc2)c1)c1cccc([N+](=O)[O-])c1	none
CCOC(=O)c1c(NC(=O)C2C3C=CC(CC3)C2C(=O)O)sc(C)c1C (configuration not stated)	Mot1-301 SUMO 298
COc1cc(/C=N/Nc2ccc(C(F)(F)F)cn2)ccc1O	Mot1-301 SUMO active
CCc1ccc(C(C)NC(=O)C2CCCC2)cc1 (configuration not stated)	hERG protect 4.9 (no result: Cl transport mod)
COc1cc(OC)cc(C(=O)NNC(=O)C2CCCC2)c1	Mot1-301 SUMO 331 (no result: Cl transport mod)
COc1ccc(CNC(=O)c2csc(Cc3ccc(OC)cc3)n2)cc1	none (no result: Cl transport mod)
Cc1ccc(-n2c(=S)[nH]c3sc4c(c3c2=O)CCc2ccccc2-4)cc1	Cl transport mod 9.1
Cc1ccc(NC(=O)CSCC(=O)Nc2cc(Cl)ccc2N2CCOCC2)cc1	KCNQ1 inh 6 (no result: Cl transport mod)
COc1cccc(-c2nn(-c3ccccc3)cc2CN(C)C(C)c2ccon2)c1 (configuration not stated)	KCNQ1 inh 6
CC(=O)OCC(=O)Nc1ccc(Br)c(C)c1	none
COc1ccccc1OCCn1c(=O)n(C)c2ccccc21	Mot1-301 SUMO 344.7
O=C(NCc1ccccc1)C1CC(=O)N(C2CCCCC2)C1 (configuration not stated)	Mot1-301 SUMO 318 (no result: Cl transport mod)
Cc1cc(C)c2[nH]c(O)c(N=NC3=NC(=O)CS3)c2c1	none
C=CCC[C@@H](Cc1ccc(F)cc1)C(=O)OC[C@@H](Cc1ccccc1)NC(=O)[C@@H](CC=C)CC(=O)N[C@@H](CO)Cc1ccccc1	none (no result: Cl transport mod, KCNQ1 inh, KCNQ1 pot, hERG protect, AI-2 QS mod)
Cc1nc2ccccn2c1-c1ccnc(=S)[nH]1	none
NC(=O)CCS(=O)(=O)c1ccc(Cl)cc1	hERG protect 6.4 (no result: Cl transport mod)
OC1(c2ccc(Cl)cc2)CN(c2ccccc2)C2=[N+]1CCS2 (configuration not stated)	KCNQ1 inh 6
O=C(C1CCN(S(=O)(=O)c2cccc3cccnc23)CC1)N1CCN(c2ccccn2)CC1	none (no result: Cl transport mod)
CCN1C(=O)[C@H]2[C@@H](c3ccc(-c4ccc(OC)cc4)cc3)N3CCCC[C@@]3(C(=O)OC)[C@H]2C1=O	Mot1-301 SUMO 788 (no result: Cl transport mod)
CCOc1cc(N2CCOCC2)c(OCC)cc1NC(=O)c1ccc(NC(C)=O)cc1	hERG protect 40 (no result: Cl transport mod)
Cc1nc(C(F)(F)F)c(C(=O)O)cc1-c1nc(-c2ccccc2)cs1	none (no result: Cl transport mod)
C/C(=N\NC(N)=S)c1ccc2c(c1)OCCO2	none
CCOC(=O)c1c(-c2ccc(-c3ccccc3)cc2)csc1NC(=O)CNCCN(C)C	KCNQ1 inh 6 (no result: Cl transport mod)
COc1cc(/C=C(\NC(=O)c2ccccc2)C(=O)N2CC3CC(C2)c2cccc(=O)n2C3)cc(OC)c1OC (configuration not stated)	Mot1-301 SUMO active
O=[N+]([O-])c1cc(/C=N/O)ccc1Oc1ccccc1Cl	Mot1-301 SUMO 265.8
S=C(Nc1ccc(Cl)cc1)c1nc2ccccc2s1	KCNQ1 pot 29, hERG protect 27
CCCCCNC(=O)Cn1c(=O)c2c(ncn2CC(C)C)n(Cc2ccccc2)c1=O	none (no result: Cl transport mod)
CC(=O)Nc1nc(C)c(C(C)=O)s1	Mot1-301 SUMO 341
CCN1C(=O)/C(=C/C=C2/SCCN2C)SC1=S	none
O=C(COc1ccccc1)Nc1ncc2c(n1)CCCC2=O	Mot1-301 SUMO 292 (no result: Cl transport mod)
Cc1ccc(S(=O)(=O)c2ccc([N+](=O)[O-])cn2)cc1	none (no result: Cl transport mod)
Cc1cc2nc3ccc(=[N+](C)C)cc-3sc2cc1N	KCNQ1 inh 6 (no result: Mot1-301 SUMO)
CCOC(=O)C1=C(c2ccccc2)NC(N)=NC1c1ccc(OCc2ccc(C(=O)OC)cc2)cc1 (configuration not stated)	AI-2 QS mod -92
O=C(O)Cn1c(=O)c(-c2ccccc2)nc2ccccc21	none (no result: Cl transport mod)
CCCSc1nsc(NC(=O)C(c2ccccc2)c2ccccc2)n1	KCNQ1 inh 6
CC(C)CNC(=O)c1oc2ccccc2c1COc1ccccc1	none
COC(=O)c1ccccc1NC(=O)C1CCN(C(=O)c2ccc(OC)cc2)CC1	none
COc1cc(CCC(=O)Nc2nccs2)cc(OC)c1OC	none (no result: Cl transport mod)
CCn1c2ccccc2c2nc3cc(S(=O)(=O)N4CCOCC4)ccc3nc21	none (no result: Mot1-301 SUMO)
O=C(NC1CCCCC1)c1cc2nc(-c3ccco3)cc(C(F)(F)F)n2n1	none
CCOc1cc2c(cc1/C=C/c1noc(C)c1[N+](=O)[O-])OC(C)C2 (configuration not stated)	KCNQ1 inh 7 (no result: Cl transport mod)
CCCS(=O)(=O)c1nc(S(=O)(=O)c2ccc(C)cc2)c(N2CCN(CCO)CC2)s1	none (no result: Cl transport mod)
O=C(Nc1ccccc1N1CCN(C(=O)c2ccccc2)CC1)c1cc2ccccc2o1	Mot1-301 SUMO 264 (no result: KCNQ1 inh, KCNQ1 pot, hERG protect, AI-2 QS mod)
CCn1c(SC(C)C(=O)O)nc2sc3c(c2c1=O)CCC3 (configuration not stated)	Cl transport mod 26, KCNQ1 pot 14, hERG protect 15 (no result: AI-2 QS mod)
O=C(NC(=S)N1CCCc2ccccc21)c1ccc(Cl)cc1	Cl transport mod 57 (no result: KCNQ1 inh, KCNQ1 pot, hERG protect, AI-2 QS mod)
CCOC(=O)[C@H]1NN=C(C(=O)OC)[C@@H]1c1ccccc1	none
COc1ccc(OC)c(-c2csc(N(Cc3ccco3)C(=O)c3cccs3)n2)c1	KCNQ1 inh 7
CC1(C)C2C/C(=N\O)C(C)(/[N+]([O-])=C/c3cccc([N+](=O)[O-])c3)CC21 (configuration not stated)	none (no result: Mot1-301 SUMO)
CC(=O)C1C(c2ccc(Cl)cc2)c2c(noc2C)CC1(C)O (configuration not stated)	none (no result: AI-2 QS mod)
CN(Cc1ccccc1)S(=O)(=O)c1ccc(OCC(=O)NCc2ccccn2)cc1	none (no result: Cl transport mod)

Source: PubChem
